Reference: ChEMBL document CHEMBL5108057, “Development of MAO-A and 5-HT2AR Dual Inhibitors with Improved Antidepressant Activity” (J Med Chem, 2022)
The source made the active and inactive calls. The calls are words filed in the database; no cut-off is given here.

Tests used:
[1] = Toxicity in mouse assessed as toxic effect on spleen at 10 to 20 mg/kg by H and E staining based assay; type: organism-based; details: in vivo, dose 10-20 mg/kg
In short: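 Mice given compound at 10 or 20 mg/kg, with fluoxetine 20 mg/kg as comparator. Paraffin tissue sections of 4 μm were cut. Staining: hematoxylin 5 min, 75% HCl-ethanol differentiation 30 s, eosin 2 min. Organs (liver, kidney, lung, heart, spleen) examined at ×400; hippocampus (CA1, CA3, DG) at ×200.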

Mus musculus [2] = assay: Antidepressant activity in reserpine-induced mouse hippocampal tissue model assessed as increase in 5-HT level at 10 to 20 mg/kg pretreated with reserpine for 3 days followed by compound addition on day 4 to 10 by HPLC analysis; type: functional; details: dose 10-20 mg/kg; time 6 day
Mus musculus [3] = assay: Antidepressant activity in chronic unpredictable mild stress ICR mouse model assessed as decrease in immobility time at 10 to 20 mg/kg measured after 2 weeks by forced swimming test; type: functional, organism-based; details: dose 10-20 mg/kg
In short: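 ICR mice received CUMS for 4 weeks: 11 stressors given randomly twice daily, 42 days in total. OFT: 5 min session scoring distance, speed, rearing and dejection. FST/TST: 6 min, with immobility scored over the last 4 min. Sucrose preference test was also run. Mean ± SD, n = 6.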

Homo sapiens = species: Homo sapiens; assay: Selectivity index, ratio of IC50 for inhibition of MAO-B (unknown origin) to IC50 for inhibition of MAO-A (unknown origin)
In short: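 Amplex Red coupled assay. Test sample was preincubated with MAO-A or MAO-B at 37 °C for 15 min. p-Tyramine substrate working solution was added, with HRP converting the H2O2 formed to resorufin, for a further 15 min at 37 °C. Fluorescence read at Ex 545/Em 590 nm. […] SI = MAO-B IC50 / MAO-A IC50.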

[4] = Cytotoxicity against rat PC-12 cells assessed as reduction in cell growth measured after 48 hrs by MTT assay; type: toxicity, cell-based
In short: (§1)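 MTT assay: PC12, SH-SY5Y or L02 cells at 5.0 × 10^3 per well were grown for 24 h, treated with compound dilutions from 10 mM DMSO stocks, and cultured 48 h. MTT was then added for 4 h at 37 °C, formazan dissolved in DMSO, and absorbance read at 570 nm. Viability is relative to blank control; IC50 from three repeats. Media contained 10% FBS.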

Mus musculus [5] = assay: Antidepressant activity in reserpine-induced ICR mouse model assessed as increase the number of rearing at 10 to 20 mg/kg pretreated with reserpine for 3 days followed by compound addition on day 4 to 10 by open field test; type: functional, organism-based; details: dose 10-20 mg/kg, time 6.0 day
In short: (§2)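 Body weight was recorded daily. OFT: 5 min session scoring distance, speed, rearing and dejection. FST and TST: 6 min, with immobility scored over the last 4 min. Mean ± SD, n = 6; one-way ANOVA and t-test.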

[6] = AUC(0 to infinity) in Sprague-Dawley rat at 10 mg/kg, IG measured upto 1440 mins by LC-MS/MS analysis; type: ADME, organism-based; parameters: time < 1440 min, dose 10 mg/kg, route ig; details: in vivo, po
Mus musculus [7] = assay: Antidepressant activity in reserpine-induced ICR mouse model assessed as increase in mobility at 10 to 20 mg/kg pretreated with reserpine for 3 days followed by compound addition for 1 week by open field test; type: functional, organism-based; details: dose 10-20 mg/kg, time 1.0 weeks; in short: as §2
[8] = Bioavailability in Sprague-Dawley rat at 2 mg/kg, iv measured upto 1440 mins by LC-MS/MS analysis; type: ADME, organism-based; details: in vivo
[9] = AUC(0 to 24 hrs) in Sprague-Dawley rat at 10 mg/kg, IG measured upto 1440 mins by LC-MS/MS analysis; type: ADME, organism-based; parameters: time < 1440 min, dose 10 mg/kg, route ig; details: in vivo, po
[10] = MRT infinity in Sprague-Dawley rat at 2 mg/kg, iv measured upto 1440 mins by LC-MS/MS analysis; type: ADME, organism-based; details: in vivo
[11] = Clearance in Sprague-Dawley rat at 10 mg/kg, IG measured upto 1440 mins by LC-MS/MS analysis; type: ADME, organism-based; details: in vivo, po
Mus musculus [12] = assay: Antidepressant activity in reserpine-induced ICR mouse model assessed as reduction in weight loss at 10 to 20 mg/kg pretreated with reserpine for 3 days followed by compound addition on 4 to 10 days; type: functional, organism-based; details: dose 10-20 mg/kg, time 6.0 day; in short: as §2
[13] = Cytotoxicity against human SH-SY5Y cells assessed as reduction in cell growth measured after 48 hrs by MTT assay; type: toxicity, cell-based; in short: as §1

Ratio IC50 (Homo sapiens): 262
AUC(0-inf) [6]: 504 ng·h/mL
bioavailability [8]: 4.4%
AUC(0-t) at 24 h [9]: 491 ng·h/mL
MRT inf [10]: 4.19 h
CL/F [11]: 346 mL/min/kg
Compound: O=C1c2ccccc2-c2nccc3cc(OCCCCCN4CCN(c5ccccc5F)CC4)cc1c23
Activity [1]: Non-Toxic
Activity (Mus musculus [2]): 579.92 ng/mL
Activity (Mus musculus [3]): Active
IC50 at 48 h [4]: > 10 µM
Activity (Mus musculus [5]): Active
Activity (Mus musculus [7]): Active
Activity (Mus musculus [12]): Active
IC50 at 48 h [13]: > 10 µM
